From ChEMBL document CHEMBL1122649, “3-Alkyl-2-aryl-3H-naphth[1,2-d]imidazoles, a novel class of nonacidic antiinflammatory agents” (J Med Chem, 1984)

Legend:
Type in all cases: functional
Rattus norvegicus [1] = assay: Antiinflammatory activity was measured as the percentage inhibition of edema in carrageenan induced rat paw after peroral administration of 100 mg/kg of compound; settings: route oral
Method in brief: (§1)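 Female Wistar rats (120–150 g), 10 per dose, dosed orally with an aqueous suspension in 0.5% methocel (10 mL/kg) 1 h before 0.05 mL of 1% carrageenin in saline was injected into the right hind paw aponeurosis. Paw volume was read plethysmographically at injection and 4 h later. Inhibition is given relative to vehicle controls. Screening dose 200 mg/kg; 100 mg/kg was tested when inhibition exceeded 30%. Student's t test.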

Rattus norvegicus [2] = assay: Antiinflammatory activity measured as the percentage inhibition of edema in carrageenan induced rat paw after peroral administration of 200 mg/kg of compound; settings: route oral; method in brief: as §1
Rattus norvegicus [3] = species: Rattus norvegicus; assay: Compound was evaluated for its analgesic activity by Randall-Selitto test in comparison with that of Aspirine
Method in brief: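 Randall–Selitto pain threshold, measured on the inflamed right hind paw of male Wistar rats (170–200 g), 10 per dose. Edema was induced with 0.1 mL of 20% yeast suspension in saline. Oral dosing in 0.5% methocel (10 mL/kg), highest dose one-fifth of LD50, then scaling down through 100, 50, 20, 10, 5 and 2 mg/kg. Threshold read before dosing, then hourly for 6 h. Potency expressed relative to aspirin = 1.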

Rattus norvegicus [4] = species: Rattus norvegicus; assay: Compound was evaluated for its antipyretic activity by antipyresis effect in comparison with that of Aspirin.
Method in brief: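 Male Sprague-Dawley rats (120–150 g), 6 per dose, starved 18 h and kept at 24 °C; rats above 38 °C were excluded. Fever was induced by subcutaneous 1 mL of filtered 5% peptone preincubated 48 h at 37 °C. Oral doses as in the analgesic test (top dose one-fifth of LD50, stepping down). Rectal thermocouple readings from 4 h after injection, then hourly for 4 h. Activity relative to aspirin = 1.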

Rattus norvegicus [5] = assay: (§2) Compound was evaluated for its antiinflammatory activity by adjuvant-induced polyarthritis test in rats at a dosage of 200 mg/kg administered orally; settings: route oral
Method in brief: (§3)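 Female Wistar rats (130–150 g), 8 per dose. Killed Mycobacterium butyricum (0.6 mg in 0.1 mL mineral oil) was injected into the right hind plantar aponeurosis. Oral dosing in 0.5% methocel, once daily, curative scheme from day 14 to day 27. Read-outs: percent change in hind-paw volume versus controls; Newbould 0–4 lesion scores for front paws, tail and ears; plasma inflammation units by nephelometric turbidity before and after 30 min at 56 °C on day 27.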

Rattus norvegicus [6] = assay: Compound was evaluated for its antiinflammatory activity in the cotton pellet induced granuloma(CPG) in normal rats at the dose 200 mg/kg p.o.; settings: route oral
Method in brief: (§4)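 Male Wistar rats (150–180 g), 7 per group. Two sterile 50 mg cotton pellets were implanted subcutaneously in the interscapular region under ether. Oral dosing in 0.5% methocel (10 mL/kg) daily for 6 days, starting 6 h after surgery. Animals were killed 24 h after the last dose; pellets with granuloma were dried 24 h at 80 °C. Percent inhibition versus vehicle controls.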

Rattus norvegicus [7] = assay: as §2; set-up: unit not given beside the values; settings: route oral; method in brief: as §3
Rattus norvegicus [8] = assay: Compound was evaluated for its gastroulcerogenic effect in rats at a peroral dose of 200 mg/kg; settings: route oral
Rattus norvegicus [9] = assay: (§5) Compound was evaluated for its antiinflammatory activity by adjuvant-induced polyarthritis test in rats at a dosage of 100 mg/kg administered orally; settings: route oral; method in brief: as §3
Rattus norvegicus [10] = assay: Compound was evaluated for its antiinflammatory activity in the cotton pellet induced granuloma(CPG) in normal rats at the dose 100 mg/kg p.o.; settings: route oral; method in brief: as §4
Rattus norvegicus [11] = assay: as §5; set-up: unit not given beside the values; settings: route oral; method in brief: as §3
Rattus norvegicus [12] = assay: Compound was evaluated for its gastroulcerogenic effect in rats at a peroral dose of 200 mg/kg, P<0.05.; settings: route oral

## COc1ccc(-c2nc3c4ccccc4ccc3n2C(C)CO)cc1 (configuration not stated)
Rattus norvegicus [1]
  inhibition in vivo at 100 mg/kg: 31%
Rattus norvegicus [2]
  inhibition in vivo at 200 mg/kg: 35%

## COc1ccc(-c2nc3c4ccccc4ccc3n2C)cc1C
Rattus norvegicus [1]
  inhibition in vivo at 100 mg/kg: 24%
Rattus norvegicus [2]
  inhibition in vivo at 200 mg/kg: 35%

## Cn1c(-c2cccc(Cl)c2)nc2c3ccccc3ccc21
Rattus norvegicus [2]
  inhibition in vivo at 200 mg/kg: 7%

## Cn1c(-c2ccncc2)nc2c3ccccc3ccc21
Rattus norvegicus [3]
  Activity: 2.4
Rattus norvegicus [4]
  Activity: 1.4
Rattus norvegicus [5]
  Arthritis scores: 10
  Inflammation units: 3
Rattus norvegicus [6]
  inhibition in vivo at 200 mg/kg: 33%
Rattus norvegicus [1]
  inhibition in vivo at 100 mg/kg: 44%
Rattus norvegicus [2]
  inhibition in vivo at 200 mg/kg: 63%
Rattus norvegicus [7]
  Mean volume of hind paws: 20
Rattus norvegicus [8]
  Ulcerogenic index: 0.31

## COc1ccccc1-c1nc2c3ccccc3ccc2n1C
Rattus norvegicus [2]
  inhibition in vivo at 200 mg/kg: 0%

## Cn1c(-c2cccs2)nc2c3ccccc3ccc21
Rattus norvegicus [3]
  Activity: 1
Rattus norvegicus [4]
  Activity: 0.9
Rattus norvegicus [5]
  Arthritis scores: 24
  Inflammation units: 18
Rattus norvegicus [6]
  inhibition in vivo at 200 mg/kg: 31%
Rattus norvegicus [1]
  inhibition in vivo at 100 mg/kg: 31%
Rattus norvegicus [2]
  inhibition in vivo at 200 mg/kg: 40%
Rattus norvegicus [7]
  Mean volume of hind paws: 23
Rattus norvegicus [8]
  Ulcerogenic index: 0.12

## COc1cccc(-c2nc3c4ccccc4ccc3n2C)c1
Rattus norvegicus [2]
  inhibition in vivo at 200 mg/kg: 21%

## Cc1cc(-c2nc3c4ccccc4ccc3n2C)ccc1N(C)C
Rattus norvegicus [3]
  Activity: 2.8
Rattus norvegicus [4]
  Activity: 10.5
Rattus norvegicus [9]
  Arthritis scores: 69
  Inflammation units: 84
Rattus norvegicus [10]
  inhibition in vivo at 100 mg/kg: 38%
Rattus norvegicus [1]
  inhibition in vivo at 100 mg/kg: 64%
Rattus norvegicus [2]
  inhibition in vivo at 200 mg/kg: 69%
Rattus norvegicus [8]
  Ulcerogenic index: 0.21
Rattus norvegicus [11]
  Mean volume of hind paws: 42

## C=C(C)n1c(-c2ccc(OC)cc2)nc2c3ccccc3ccc21
Rattus norvegicus [9]
  Arthritis scores: 70
  Inflammation units: 68
Rattus norvegicus [1]
  inhibition in vivo at 100 mg/kg: 54%
Rattus norvegicus [2]
  inhibition in vivo at 200 mg/kg: 58%
Rattus norvegicus [11]
  Mean volume of hind paws: 38

## Cn1c(-c2ccc(OCC(=O)O)cc2)nc2c3ccccc3ccc21
Rattus norvegicus [2]
  inhibition in vivo at 200 mg/kg: 7%

## CCOc1ccc(-c2nc3c4ccccc4ccc3n2C)cc1
Rattus norvegicus [3]
  Activity: 0.3
Rattus norvegicus [4]
  Activity: 2.2
Rattus norvegicus [5]
  Arthritis scores: 43
  Inflammation units: 60
Rattus norvegicus [6]
  inhibition in vivo at 200 mg/kg: 40%
Rattus norvegicus [1]
  inhibition in vivo at 100 mg/kg: 37%
Rattus norvegicus [2]
  inhibition in vivo at 200 mg/kg: 45%
Rattus norvegicus [7]
  Mean volume of hind paws: 25
Rattus norvegicus [12]
  Ulcerogenic index: 0.21

## C=Cn1c(-c2ccc(OC)cc2)nc2c3ccccc3ccc21
Rattus norvegicus [3]
  Activity: 1.1
Rattus norvegicus [4]
  Activity: 6.9
Rattus norvegicus [9]
  Arthritis scores: 39
  Inflammation units: 61
Rattus norvegicus [6]
  inhibition in vivo at 200 mg/kg: 31%
Rattus norvegicus [1]
  inhibition in vivo at 100 mg/kg: 48%
Rattus norvegicus [2]
  inhibition in vivo at 200 mg/kg: 58%
Rattus norvegicus [8]
  Ulcerogenic index: 0.3
Rattus norvegicus [11]
  Mean volume of hind paws: 34

## COc1ccc(-c2nc3c4ccccc4ccc3n2C2CC2)cc1
Rattus norvegicus [3]
  Activity: 0.7
Rattus norvegicus [4]
  Activity: 0.8
Rattus norvegicus [6]
  inhibition in vivo at 200 mg/kg: 11%
Rattus norvegicus [1]
  inhibition in vivo at 100 mg/kg: 53%
Rattus norvegicus [2]
  inhibition in vivo at 200 mg/kg: 56%
Rattus norvegicus [8]
  Ulcerogenic index: 0.29

## Cc1cc(-c2nc3c4ccccc4ccc3n2C)cc(C)c1N(C)C
Rattus norvegicus [2]
  inhibition in vivo at 200 mg/kg: 14%

## CCC(C)n1c(-c2ccc(OC)cc2)nc2c3ccccc3ccc21 (configuration not stated)
Rattus norvegicus [2]
  inhibition in vivo at 200 mg/kg: 18%

## CCn1c(-c2ccc(OC)cc2)nc2c3ccccc3ccc21
Rattus norvegicus [3]
  Activity: 1.1
Rattus norvegicus [4]
  Activity: 2.9
Rattus norvegicus [5]
  Arthritis scores: 21
  Inflammation units: 35
Rattus norvegicus [6]
  inhibition in vivo at 200 mg/kg: 31%
Rattus norvegicus [1]
  inhibition in vivo at 100 mg/kg: 49%
Rattus norvegicus [2]
  inhibition in vivo at 200 mg/kg: 52%
Rattus norvegicus [7]
  Mean volume of hind paws: 21
Rattus norvegicus [12]
  Ulcerogenic index: 0.09

## COc1ccc(-c2nc3c4ccccc4ccc3n2CCO)cc1
Rattus norvegicus [2]
  inhibition in vivo at 200 mg/kg: 11%

## CCCCn1c(-c2ccc(OC)cc2)nc2c3ccccc3ccc21
Rattus norvegicus [2]
  inhibition in vivo at 200 mg/kg: 25%

## CNc1ccc(-c2nc3c4ccccc4ccc3n2C)cc1
Rattus norvegicus [10]
  inhibition in vivo at 100 mg/kg: 33%
Rattus norvegicus [1]
  inhibition in vivo at 100 mg/kg: 47%
Rattus norvegicus [2]
  inhibition in vivo at 200 mg/kg: 59%
Rattus norvegicus [12]
  Ulcerogenic index: 0.16

## CC(=O)Oc1ccc(-c2nc3c4ccccc4ccc3n2C)cc1
Rattus norvegicus [2]
  inhibition in vivo at 200 mg/kg: 8%

## Cc1ccc(-c2nc3c4ccccc4ccc3n2C)cc1
Rattus norvegicus [2]
  inhibition in vivo at 200 mg/kg: 21%

## Cn1c(-c2ccccc2O)nc2c3ccccc3ccc21
Rattus norvegicus [2]
  inhibition in vivo at 200 mg/kg: 1%

## Cn1c(-c2ccc3c(c2)OCO3)nc2c3ccccc3ccc21
Rattus norvegicus [2]
  inhibition in vivo at 200 mg/kg: 28%

## COc1ccc(-c2nc3c4ccccc4ccc3n2C2CCCCC2)cc1
Rattus norvegicus [2]
  inhibition in vivo at 200 mg/kg: 16%

## Cn1c(-c2ccc(O)cc2)nc2c3ccccc3ccc21
Rattus norvegicus [2]
  inhibition in vivo at 200 mg/kg: 4%

## Cn1c(-c2ccc(Cl)cc2)nc2c3ccccc3ccc21
Rattus norvegicus [2]
  inhibition in vivo at 200 mg/kg: 21%

## COc1ccc(-c2nc3c(ccc4ccccc43)[nH]2)cc1
Rattus norvegicus [2]
  inhibition in vivo at 200 mg/kg: 10%

## CC(=O)Nc1ccc(-c2nc3c4ccccc4ccc3n2C)cc1
Rattus norvegicus [1]
  inhibition in vivo at 100 mg/kg: 29%
Rattus norvegicus [2]
  inhibition in vivo at 200 mg/kg: 35%

## CCC(CC)n1c(-c2ccc(OC)cc2)nc2c3ccccc3ccc21
Rattus norvegicus [2]
  inhibition in vivo at 200 mg/kg: 11%

## COc1ccc(-c2nc3c4ccccc4ccc3n2CC(C)C)cc1
Rattus norvegicus [2]
  inhibition in vivo at 200 mg/kg: 30%

## COc1ccc(-c2nc3c4ccccc4ccc3n2C(C)(C)C)cc1
Rattus norvegicus [2]
  inhibition in vivo at 200 mg/kg: 19%

## CC(C)Oc1ccc(-c2nc3c4ccccc4ccc3n2C)cc1
Rattus norvegicus [1]
  inhibition in vivo at 100 mg/kg: 25%
Rattus norvegicus [2]
  inhibition in vivo at 200 mg/kg: 31%

## CCCn1c(-c2ccc(OC)cc2)nc2c3ccccc3ccc21
Rattus norvegicus [2]
  inhibition in vivo at 200 mg/kg: 20%

## CN(C)c1ccc(-c2nc3c4ccccc4ccc3n2C)cc1
Rattus norvegicus [10]
  inhibition in vivo at 100 mg/kg: 24%
Rattus norvegicus [1]
  inhibition in vivo at 100 mg/kg: 54%
Rattus norvegicus [2]
  inhibition in vivo at 200 mg/kg: 68%
Rattus norvegicus [12]
  Ulcerogenic index: 1.07

## Cn1c(-c2ccc[nH]2)nc2c3ccccc3ccc21
Rattus norvegicus [2]
  inhibition in vivo at 200 mg/kg: 1%

## Cl.Cl.Cn1c(-c2cccnc2)nc2c3ccccc3ccc21
Rattus norvegicus [2]
  inhibition in vivo at 200 mg/kg: 12%

## Cl.Cn1c(-c2ccccn2)nc2c3ccccc3ccc21
Rattus norvegicus [2]
  inhibition in vivo at 200 mg/kg: 24%

## COc1ccc(-c2nc3c4ccccc4ccc3n2C(C)C)cc1 [TOMOXIPROLE]
Rattus norvegicus [3]
  Activity: 2.2
Rattus norvegicus [4]
  Activity: 0.7
Rattus norvegicus [9]
  Arthritis scores: 77
  Inflammation units: 93
Rattus norvegicus [6]
  inhibition in vivo at 200 mg/kg: 45%
Rattus norvegicus [1]
  inhibition in vivo at 100 mg/kg: 45%
Rattus norvegicus [2]
  inhibition in vivo at 200 mg/kg: 48%
Rattus norvegicus [11]
  Mean volume of hind paws: 43
